Laboratory results: ChEMBL document CHEMBL4732185, “Synthesis, biological evaluation and structure-activity relationship of novel dichloroacetophenones targeting pyruvate dehydrogenase kinases with potent anticancer activity” (Eur J Med Chem, 2021)
Calls of active or inactive are those of the source. The calls are words filed in the database; no cut-off is given here.

What was measured:
A-375 [1] = experiment: Induction of apoptosis in human A375 cells assessed as viable cells at 2.5 uM after 36 hrs by annexinV-FITC/propidium iodide staining based flow cytometric analysis (reference value: 94.15%); assay type: functional; conditions: read-out: Activity
MCF7 [2] = experiment: Antiproliferative activity against human MCF7 cells assessed as growth inhibition after 72 hrs by MTT assay; assay type: functional, cell-based; conditions: Homo sapiens, MCF7, 72 h; read-out: IC50
In short: (§1)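 MTT viability assay. Cancer lines seeded at 3000–6000 cells/well and L02 at 7000 cells/well, cultured overnight, then exposed to a full dose range for 72 h. MTT (0.5 mg/mL) added for 4 h, supernatant removed, formazan dissolved in DMSO, absorbance read at 570 nm. IC50 taken as the mean of three independent experiments. Cells grown in DMEM + 10% FBS, 37 °C, 5% CO2.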

A-375 [3] = experiment: Induction of cell cycle arrest in human A375 cells assessed as accumulation at G2 phase at 5 uM after 24 hrs by propidium iodide staining based flow cytometric analysis (reference value: 10.02%); assay type: functional
A549 = experiment: Antiproliferative activity against human A549 cells assessed as growth inhibition after 72 hrs by MTT assay; assay type: functional, cell-based; conditions: Homo sapiens, A549, 72 h; read-out: IC50; in short: as §1
A-375 [4] = experiment: Induction of apoptosis in human A375 cells assessed as viable cells at 5 uM after 24 hrs by annexinV-FITC/propidium iodide staining based flow cytometric analysis (Rvb= 97.94%); assay type: functional; conditions: read-out: Activity
[5] = target: [Pyruvate dehydrogenase (acetyl-transferring)] kinase isozyme 4, mitochondrial (Homo sapiens, UniProt Q16654); experiment: Binding affinity to PDK4 (unknown origin) by isothermal titration calorimetry
[Pyruvate dehydrogenase (acetyl-transferring)] kinase isozyme 4, mitochondrial, sequence (Q16654 whole entry): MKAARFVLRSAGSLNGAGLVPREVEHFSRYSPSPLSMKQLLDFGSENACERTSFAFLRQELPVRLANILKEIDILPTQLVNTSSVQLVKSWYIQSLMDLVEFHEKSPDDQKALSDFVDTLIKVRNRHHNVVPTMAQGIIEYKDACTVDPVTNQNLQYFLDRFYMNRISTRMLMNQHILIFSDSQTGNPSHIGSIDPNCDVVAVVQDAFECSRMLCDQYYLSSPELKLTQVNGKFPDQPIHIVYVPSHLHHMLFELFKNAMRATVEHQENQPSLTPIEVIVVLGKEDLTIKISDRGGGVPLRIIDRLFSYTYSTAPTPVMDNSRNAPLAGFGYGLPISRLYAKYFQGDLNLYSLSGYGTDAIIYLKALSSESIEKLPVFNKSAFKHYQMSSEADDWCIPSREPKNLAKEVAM
In short: (§2)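 Isothermal titration calorimetry at 25 °C. Compound dissolved in DMSO, diluted to 100 µM in buffer and placed in the titration syringe; 250 µL of PDK protein solution in the reaction cell. Titrant added in 2.5 µL increments per injection.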

A-375 [6] = experiment: Induction of cell cycle arrest in human A375 cells assessed as accumulation at G2 phase at 1 uM after 24 hrs by propidium iodide staining based flow cytometric analysis (reference value: 10.02%); assay type: functional
[7] = Toxicity in mouse xenografted with human A375 cells assessed as reduction in body weight at 5 mg/kg, im administered once per three days for 21 days; assay type: organism-based; conditions: in vivo, 504 h, time 21 day
In short: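 A375 cells at 80% confluence harvested with trypsin/EDTA, resuspended in serum-free DMEM, and injected subcutaneously into the right flank. Tumours visible at 7 days. Mice randomized to vehicle or 5 mg/kg (n = 4/group), dosed intramuscularly once every three days. Body weight followed over 21 days.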

Homo sapiens = species on record: Homo sapiens; experiment: Inhibition of PDK (unknown origin) using RYHGHSMSDP as substrate at 1 uM after 30 mins by Kinase-Glo luminescent assay
[8] = target: [Pyruvate dehydrogenase (acetyl-transferring)] kinase isozyme 3, mitochondrial (Homo sapiens, UniProt Q15120); experiment: Binding affinity to PDK3 (unknown origin) by isothermal titration calorimetry; in short: as §2
[Pyruvate dehydrogenase (acetyl-transferring)] kinase isozyme 3, mitochondrial, sequence (Q15120 whole entry): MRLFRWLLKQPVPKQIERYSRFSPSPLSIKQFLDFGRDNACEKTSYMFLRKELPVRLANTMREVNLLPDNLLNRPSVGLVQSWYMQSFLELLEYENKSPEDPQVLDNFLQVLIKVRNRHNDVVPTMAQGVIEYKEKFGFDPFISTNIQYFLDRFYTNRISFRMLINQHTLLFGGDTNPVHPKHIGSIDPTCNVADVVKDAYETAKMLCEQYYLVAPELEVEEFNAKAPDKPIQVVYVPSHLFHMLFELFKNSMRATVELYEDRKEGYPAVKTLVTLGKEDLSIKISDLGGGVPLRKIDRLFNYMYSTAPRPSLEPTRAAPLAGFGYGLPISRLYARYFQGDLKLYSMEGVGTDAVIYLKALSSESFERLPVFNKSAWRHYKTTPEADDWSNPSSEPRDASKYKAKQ

SH-SY5Y = experiment: Antiproliferative activity against human SHSY-5Y cells assessed as growth inhibition after 72 hrs by MTT assay; assay type: functional, cell-based; conditions: Homo sapiens, SH-SY5Y, 72 h; read-out: IC50; in short: as §1
MCF7 [9] = experiment: Antiproliferative activity against human MCF7 cells assessed as growth inhibition at 10 uM after 72 hrs by MTT assay relative to control; assay type: functional; conditions: read-out: GI
In short: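 Single-concentration MTT screen on MCF-7 and A549 cells grown in DMEM + 10% FBS. Cells at 3000–6000/well, cultured overnight, then given compound in buffer with 1% DMSO for 72 h. MTT (0.5 mg/mL) added for 4 h, formazan dissolved in DMSO, A570 read. Percent inhibition reported as the average ± S.D. of three independent measurements.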

A-375 [10] = experiment: Induction of cell cycle arrest in human A375 cells assessed as accumulation at S phase at 5 uM after 24 hrs by propidium iodide staining based flow cytometric analysis (reference value: 37.33%); assay type: functional
A-375 [11] = experiment: Induction of apoptosis in human A375 cells assessed as necrotic cells at 1 uM after 36 hrs by annexinV-FITC/propidium iodide staining based flow cytometric analysis (reference value: 1.63%); assay type: functional
A-375 [12] = experiment: Induction of apoptosis in human A375 cells assessed as necrotic cells at 5 uM after 24 hrs by annexinV-FITC/propidium iodide staining based flow cytometric analysis (reference value: 0.56%); assay type: functional
A-375 [13] = experiment: Induction of apoptosis in human A375 cells assessed as late apoptotic cells at 1 uM after 36 hrs by annexinV-FITC/propidium iodide staining based flow cytometric analysis (reference value: 1.02%); assay type: functional
A-375 [14] = experiment: Inhibition of PDK in human A375 cells assessed as reduction lactate formation at 2.5 to 5 uM after 4 hrs by Nova Bio-profile Flex analyzer; assay type: cell-based; conditions: dose 2.5-5 µM
In short: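 A375 cells seeded at 2.5 × 10⁵/well in 24-well plates and cultured overnight. Treated 4 h at 37 °C. Medium collected and centrifuged 4 min at 12000 rpm for lactate determination.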

L02 = experiment: Cytotoxicity against human L02 cells assessed as reduction in cell viability after 72 hrs by MTT assay; assay type: cell-based; conditions: Homo sapiens, L02, 72 h; read-out: IC50; in short: as §1
A-375 [15] = experiment: Induction of cell cycle arrest in human A375 cells assessed as accumulation at S phase at 1 uM after 24 hrs by propidium iodide staining based flow cytometric analysis (reference value: 37.33%); assay type: functional
A-375 [16] = experiment: Induction of apoptosis in human A375 cells assessed as necrotic cells at 2.5 uM after 36 hrs by annexinV-FITC/propidium iodide staining based flow cytometric analysis (reference value: 1.63%); assay type: functional
A-375 [17] = experiment: Induction of cell cycle arrest in human A375 cells assessed as accumulation at G1 phase at 5 uM after 24 hrs by propidium iodide staining based flow cytometric analysis (reference value: 52.65%); assay type: functional
A-375 [18] = experiment: Induction of apoptosis in human A375 cells assessed as early apoptotic cells at 5 uM after 12 hrs by annexinV-FITC/propidium iodide staining based flow cytometric analysis (reference value: 0.87%); assay type: functional
A-375 [19] = experiment: Induction of apoptosis in human A375 cells assessed as viable cells at 5 uM after 36 hrs by annexinV-FITC/propidium iodide staining based flow cytometric analysis (reference value: 94.15%); assay type: functional; conditions: read-out: Activity
A-375 [20] = experiment: Induction of apoptosis in human A375 cells assessed as early apoptotic cells at 5 uM after 24 hrs by annexinV-FITC/propidium iodide staining based flow cytometric analysis (reference value: 0.87%); assay type: functional
A-375 [21] = experiment: Induction of apoptosis in human A375 cells assessed as late apoptotic cells at 2.5 uM after 36 hrs by annexinV-FITC/propidium iodide staining based flow cytometric analysis (reference value: 1.02%); assay type: functional
A-375 [22] = experiment: Induction of ROS generation in human A375 cells at 1 to 5 uM after 4 hrs by DCFH-DA staining based assay; assay type: functional, cell-based; conditions: dose 1-5 µM
In short: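 ROS assay. A375 cells loaded with diluted DCFH-DA for 45 min at 37 °C, washed three times with PBS, then treated with compound at 37 °C for 4 h. Fluorescence read on a microplate reader at Ex/Em 485/535 nm.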

A-375 [23] = experiment: Induction of apoptosis in human A375 cells assessed as late apoptotic cells at 5 uM after 24 hrs by annexinV-FITC/propidium iodide staining based flow cytometric analysis (reference value: 0.63%); assay type: functional

CC(C)(CO)c1ccc(Nc2ccc(C(=O)C(Cl)Cl)cc2[N+](=O)[O-])cc1
viability at 2.5 µM (A-375 [1]): 68.9%
IC50 (MCF7 [2]): 2.4 µM
Activity (A-375 [3]): 5.71%
IC50 (A549): 3.2 µM
viability at 5 µM (A-375 [4]): 70.9%
Kd [5]: 9.2 µM
Activity (A-375 [6]): 9.64%
Activity [7]: Non-Toxic
inhibition (Homo sapiens): 98.7%
Kd [8]: 7.8 µM
IC50 (SH-SY5Y): 1.7 µM
inhibition of growth at 10 µM (MCF7 [9]): 95.3%
Activity (A-375 [10]): 27.43%
Activity (A-375 [11]): 4.06%
Activity (A-375 [12]): 3.56%
Activity (A-375 [13]): 7.43%
inhibition (A-375 [14]): Active
IC50 (L02): 14.4 µM
Activity (A-375 [15]): 34.63%
Activity (A-375 [16]): 3.17%
Activity (A-375 [17]): 66.86%
Activity (A-375 [18]): 8.7%
viability at 5 µM (A-375 [19]): 44.5%
Activity (A-375 [20]): 6.47%
Activity (A-375 [21]): 22.3%
Activity (A-375 [22]): Active
Activity (A-375 [23]): 19.11%
